The values that follow come from ChEMBL document CHEMBL1124972, “Antiatherosclerotic agents. A structurally novel bivalent inhibitor of acylCoA:cholesterol O-acyltransferase with systemic activity” (J Med Chem, 1990).

The target of test [1] is T1, Acyl-CoA:cholesterol acyltransferase (Oryctolagus cuniculus) (UniProt Q95214).
T1 sequence (whole entry): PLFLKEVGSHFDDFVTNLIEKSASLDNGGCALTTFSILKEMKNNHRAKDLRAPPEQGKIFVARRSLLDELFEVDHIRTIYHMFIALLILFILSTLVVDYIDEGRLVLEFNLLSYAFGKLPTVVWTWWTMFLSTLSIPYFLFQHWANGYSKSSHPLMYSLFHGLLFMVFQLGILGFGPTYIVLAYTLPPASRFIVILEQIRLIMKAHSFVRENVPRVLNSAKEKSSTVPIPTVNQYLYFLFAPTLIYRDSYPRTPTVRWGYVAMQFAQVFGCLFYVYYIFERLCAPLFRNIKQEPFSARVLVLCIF
In words: In vitro inhibitory activity against Acyl coenzyme A:cholesterol acyltransferase at a concentration of 5 ug/mL.

Test [2] has as its target T2, Acyl-CoA:cholesterol acyltransferase (Oryctolagus cuniculus, UniProt Q95214).
T2 sequence (Q95214 whole entry): T1 sequence (whole entry)
In words: In vitro inhibitory activity against Acyl coenzyme A:cholesterol acyltransferase. The procedure, abridged: (§1)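 Cellular assay: Fu5AH cells cultured with [³H]cholesterol-labeled hyperlipemic plasma lipoproteins; inhibition of [³H]cholesteryl ester synthesis and accumulation measured; IC50 given in μg/mL.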

Test [3] concerns the target T1, Acyl-CoA:cholesterol acyltransferase (Oryctolagus cuniculus). Put plainly: Arterial Acyl coenzyme A:cholesterol acyltransferase activity was measured in vitro in rabbit aorta after administration of 50 mg/Kg. The class given is functional, organism-based. The procedure, abridged:
(§2)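 Rabbits given 10-day cholesterol feeding to raise arterial ACAT, then dosed orally at 50 mg kg⁻¹ day⁻¹ for 6 days; aortas excised, incubated in vitro with [1-14C]oleate for 3 h; ACAT activity as cholesteryl [14C]oleate formed, dpm/100 mg wet weight aorta; means of 2 animals per group.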

The subject of test [4] is Oryctolagus cuniculus. Put plainly: Tested in vivo for atheromatous lesion development in Netherland Dwarf rabbit. The class given is functional. An outline of the steps:
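Netherland Dwarf rabbits on cholesterol-containing atherogenic diet, dosed at 50 mg/kg; aortic lesion formation scored as % surface involvement, with plasma total cholesterol (mg/dL); means (±SEM) of 8 animals per group.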

The subject of test [5] is Oryctolagus cuniculus. Put plainly: Tested in vivo for plasma cholesterol levels in Netherland Dwarf rabbit. The class given is functional, organism-based. An outline of the steps:
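Netherland Dwarf rabbits fed cholesterol-containing atherogenic diet, with test agent at 50 mg/kg; plasma total cholesterol in mg/dL measured, alongside aortic lesion surface involvement; means ±SEM of 8 animals per group.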

Test [6] concerns the target T1, Acyl-CoA:cholesterol acyltransferase (Oryctolagus cuniculus). Put plainly: Reduction of ACAT activity after treatment was measured in rabbit aorta. The class given is functional, tissue-based. An outline of the steps:
as §2

The subject of test [7] is Rattus norvegicus. Put plainly: Tested for plasma cholesterol levels against rat after 2.5 hours of oral administration. The class given is functional, organism-based. The procedure, abridged: (§3)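 Male Sprague-Dawley rats (4 per group) intubated orally with 0.6 mL suspension of 1 μCi [4-14C]cholesterol (53 Ci/Mol), corn oil, ethanol, DMSO and 1 mg cholesterol, with or without test agent at 30 mg/kg. Two rats per group bled by cardiac puncture at 2.5 and 6 h; plasma [14C]cholesterol measured as dpm/mL; mean of two animals.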

In test [8] the test system is Rattus norvegicus. Put plainly: Tested for plasma cholesterol levels against rat after 6.0 hours of oral administration. The class given is functional, organism-based. An outline of the steps:
as §3

Test [9] has as its target T3, Sterol O-acyltransferase 1 (Rattus norvegicus) (UniProt O70536).
T3 sequence (whole entry): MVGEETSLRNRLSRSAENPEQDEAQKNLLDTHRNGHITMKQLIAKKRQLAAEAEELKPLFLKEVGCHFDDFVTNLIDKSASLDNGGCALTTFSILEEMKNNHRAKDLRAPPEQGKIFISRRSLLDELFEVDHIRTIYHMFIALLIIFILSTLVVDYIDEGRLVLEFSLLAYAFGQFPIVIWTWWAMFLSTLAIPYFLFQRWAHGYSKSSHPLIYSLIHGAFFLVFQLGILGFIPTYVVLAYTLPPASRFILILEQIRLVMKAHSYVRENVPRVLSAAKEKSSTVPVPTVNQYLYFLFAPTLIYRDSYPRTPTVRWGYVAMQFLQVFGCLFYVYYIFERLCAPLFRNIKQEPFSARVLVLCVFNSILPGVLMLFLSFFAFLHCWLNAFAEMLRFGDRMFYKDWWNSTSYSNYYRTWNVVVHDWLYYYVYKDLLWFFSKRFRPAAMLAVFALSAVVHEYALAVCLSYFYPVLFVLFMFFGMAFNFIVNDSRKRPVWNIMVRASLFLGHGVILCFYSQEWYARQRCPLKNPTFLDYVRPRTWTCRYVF
Put plainly: ACAT inhibitory activity was measured in rat liver after administration of 30 mg/Kg. The class given is functional, organism-based. The procedure, abridged:
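Male Sprague-Dawley rats (435-460 g) fed Purina chow with compound in diet (calculated 30 mg kg⁻¹ day⁻¹) for 8 days; liver minces incubated in vitro with [1-14C]oleate for 90 min; ACAT activity read as cholesteryl [14C]oleate formed, dpm/100 mg wet weight; means of 2 animals per group.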

For test [10], the system named is Sterol O-acyltransferase 1 (Rattus norvegicus). Put plainly: Reduction of ACAT activity after treatment was measured in rat liver.
Test [11] has as its target T2, Acyl-CoA:cholesterol acyltransferase. In words: In vitro inhibitory activity against Acyl coenzyme A:cholesterol acyltransferase; a = inactive. An outline of the steps:
as §1

The structures appear in SMILES notation. Where only a bound is given, the exact number is not on record here.

In general, inhibition refers to the change of the read-out against control, counted positive when it falls. Low values mean a weak effect, high ones a strong effect. On to `COc1c2occc2c(OC)c2c(=O)cc(CN3CCC(C4CCN(Cc5cc(=O)c6c(OC)c7ccoc7c(OC)c6o5)CC4)CC3)oc12`, for which the inhibition in test [1] stood at 0%.
In general, IC50 refers to the concentration at which inhibition is half-maximal. The molecule `COc1c2occc2c(OC)c2c(=O)cc(CN3CCC(CCC4CCN(Cc5cc(=O)c6c(OC)c7ccoc7c(OC)c6o5)CC4)CC3)oc12` had an IC50 in test [2] of 1.12 µM. In addition, the ACAT activity (dpm/100 mg wet wt) came to 305 in test [3] and 535 in [9]. The molecule further came in with a Surface involvement in the test on Oryctolagus cuniculus [4] of less than 10%. In addition, the Plasma total cholesterol in the test on Oryctolagus cuniculus [5] is 271 mg/dL. Further, the Reduction was determined as 42% in test [6] and 62% in [10]. In addition, the figures for the Plasma [14C] cholesterol in the test on Rattus norvegicus [7] and in the test on Rattus norvegicus [8] were 818 dpm/mL and 3880 dpm/mL, respectively.
For `COc1c2occc2c(OC)c2c(=O)cc(CN3CCN(CC(O)CN4CCN(Cc5cc(=O)c6c(OC)c7ccoc7c(OC)c6o5)CC4)CC3)oc12`, in test [1], the inhibition was determined as 7%.
Molecule `COc1c2c(c(OC)c3c(=O)cc(CN4CCC(CCC5CCN(Cc6cc(=O)c7c(OC)c8c(c(OC)c7o6)OCC8)CC5)CC4)oc13)CCO2` had a 50% inhibitory concentration (IC50) in test [2] of 4.19 µM.
In turn, `COc1c2occc2c(OC)c2c(=O)cc(CN3CCN(CCN4CCN(Cc5cc(=O)c6c(OC)c7ccoc7c(OC)c6o5)CC4)CC3)oc12` returned an inhibition in test [1] of 5%.
In the case of `COc1c2occc2c(O)c2c(=O)cc(CN3CCC(CCC4CCN(Cc5cc(=O)c6c(O)c7ccoc7c(OC)c6o5)CC4)CC3)oc12`, the IC50 result in [11] is given as “Not Active”.
Regarding `COc1c2occc2c(OC)c2c(=O)cc(CN3CCC(CCCC4CCN(Cc5cc(=O)c6c(OC)c7ccoc7c(OC)c6o5)CC4)CC3)oc12`, in test [2], the concentration for half-maximal inhibition (IC50) is 5.78 µM.
On the same count and under the same terms, as for `COc1c2occ(F)c2c(OC)c2c(=O)cc(CN3CCC(CCC4CCN(Cc5cc(=O)c6c(OC)c7c(F)coc7c(OC)c6o5)CC4)CC3)oc12`, the figure is less than 13.4 µM.
